Active and inactive are the calls of the source. The rule behind the calls is not given here.
Tests used:
[1] = tested on: Human immunodeficiency virus 1; experiment: Antiviral activity against HIV-1 3B harboring RT Y181C mutant infected in human MT4 cells assessed as inhibition of virus-induced syncytium formation after 5 days by MTT assay; assay type: functional, organism-based
Procedure, shortened: (§1)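 Exponentially growing MT-4 cells, pelleted and resuspended at 6 × 10⁵ cells/mL, were infected with virus stock at 100-300 CCID50. Test compounds were added at infection as serial fivefold dilutions, in triplicate wells. After 5 days, viability was read by MTT reduction at 540 and 690 nm using the median OD of three wells.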

[2] = tested on: Human immunodeficiency virus 1; experiment: Antiviral activity against HIV-1 3B harboring RT Y188L mutant infected in human MT4 cells assessed as inhibition of virus-induced syncytium formation after 5 days by MTT assay; assay type: functional, organism-based; procedure, shortened: as §1
[3] = tested on: Human immunodeficiency virus 1; experiment: Antiviral activity against HIV-1 3B harboring RT F227L and V106A mutant infected in human MT4 cells assessed as inhibition of virus-induced syncytium formation after 5 days by MTT assay; assay type: functional, organism-based; procedure, shortened: as §1
[4] = tested on: Human immunodeficiency virus 1; experiment: Antiviral activity against HIV-1 3B harboring RT K103N and Y181C mutant infected in human MT4 cells assessed as inhibition of virus-induced syncytium formation after 5 days by MTT assay; assay type: functional, organism-based; procedure, shortened: as §1
[5] = tested on: Human immunodeficiency virus 1; experiment: Antiviral activity against HIV-1 3B infected in human MT4 cells assessed as inhibition of virus-induced syncytium formation after 5 days by MTT assay; assay type: functional, organism-based; settings: Human immunodeficiency virus 1, 3B, MT4, 120 h
Procedure, shortened: (§2)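 MT-4 cells (exponentially growing, spun 5 min at 1000 rpm, resuspended at 6 × 10⁵ cells/mL) infected with HIV-1 IIIB or HIV-2 ROD at 100–300 CCID50. Compounds added at infection in triplicate wells as serial fivefold dilutions, with untreated infected and mock-infected controls. Viability read by MTT at 540 and 690 nm after 5 days, from the median OD of three wells.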

[6] = tested on: Human immunodeficiency virus 2; experiment: Antiviral activity against HIV-2 ROD infected in human MT4 cells assessed as inhibition of virus-induced syncytium formation after 5 days by MTT assay; assay type: functional, organism-based; settings: Human immunodeficiency virus 2, ISOLATE ROD, MT4, 120 h; procedure, shortened: as §2
[7] = Cytotoxicity against human MT4 cells assessed as cell viability after 5 days by MTT assay; assay type: cell-based
Procedure, shortened: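 MT-4 cells at 6 × 10⁵ cells/mL, mock-infected with culture medium and run in parallel with the antiviral plates. Test compounds given as serial fivefold dilutions in triplicate wells. After 5 days viability read by MTT reduction to formazan at 540 and 690 nm, using the median OD of three wells.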

[8] = tested on: Human immunodeficiency virus 1; experiment: Antiviral activity against HIV-1 3B harboring RT E138K mutant infected in human MT4 cells assessed as inhibition of virus-induced syncytium formation after 5 days by MTT assay; assay type: functional, organism-based; settings: Human immunodeficiency virus 1, 3B, MT4, 120 h; procedure, shortened: as §1
[9] = tested on: Human immunodeficiency virus 1; experiment: Antiviral activity against HIV-1 3B harboring RT K103N mutant infected in human MT4 cells assessed as inhibition of virus-induced syncytium formation after 5 days by MTT assay; assay type: functional, organism-based; settings: Human immunodeficiency virus 1, 3B, MT4, 120 h; procedure, shortened: as §1
[10] = tested on: Human immunodeficiency virus 1; experiment: Antiviral activity against HIV-1 3B harboring RT L100I mutant infected in human MT4 cells assessed as inhibition of virus-induced syncytium formation after 5 days by MTT assay; assay type: functional, organism-based; settings: Human immunodeficiency virus 1, 3B, MT4, 120 h; procedure, shortened: as §1
[11] = tested on: Human immunodeficiency virus 1; experiment: Ratio of EC50 for HIV-1 3B harboring RT K103N mutant infected in human MT4 cells to EC50 for wild type HIV-1 3B infected in human MT4 cells; assay type: functional
Procedure, shortened: (§3)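 Fold resistance is the EC50 against the drug-resistant strain divided by the EC50 against wild-type HIV-1 IIIB. Both values come from the same MT-4 assay: 5-day infection, MTT viability read-out, and serial fivefold compound dilutions in triplicate wells.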

[12] = tested on: Human immunodeficiency virus 1; experiment: Ratio of EC50 for HIV-1 3B harboring RT E138K mutant infected in human MT4 cells to EC50 for wild type HIV-1 3B infected in human MT4 cells; assay type: functional; procedure, shortened: as §3
[13] = tested on: Human immunodeficiency virus 1; experiment: Ratio of EC50 for HIV-1 3B harboring RT L100I mutant infected in human MT4 cells to EC50 for wild type HIV-1 3B infected in human MT4 cells; assay type: functional; procedure, shortened: as §3
[14] = Selectivity index, ratio of CC50 for human MT4 cells to EC50 for HIV-1 3B infected in human MT4 cells; assay type: toxicity, cell-based; settings: uninfected and infected with HIV-1 3B, read-out: Ratio CC50/EC50
Procedure, shortened: (§4)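 Selectivity index calculated as CC50 divided by EC50. Both values come from MTT readings taken 5 days after infection, on mock-infected and virus-infected MT-4 cells run in parallel.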

[15] = Selectivity index, ratio of CC50 for human MT4 cells to EC50 for HIV-2 ROD infected in human MT4 cells; assay type: toxicity, cell-based; settings: uninfected and infected with HIV-2 ROD, read-out: Ratio CC50/EC50; procedure, shortened: as §4
[16] = target: Human immunodeficiency virus type 1 reverse transcriptase (Human immunodeficiency virus 1, UniProt Q72547); experiment: Inhibition of HIV-1 reverse transcriptase assessed as inhibition of biotin-dUTP incorporation […] by colorimetry
Procedure, shortened: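 Purified recombinant HIV-1 RT with a […] template primer. Read-out is colorimetric detection of biotin-dUTP incorporated into the homopolymer template primer, with nucleotides linked to the microtiter plate.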

| SMILES | inhibition [1] | inhibition [2] | inhibition [3] | inhibition [4] | EC50 [5] | EC50 [6] | CC50 at 120 h [7] | EC50 [8] | EC50 [9] | EC50 [10] | Ratio EC50 [11] | Ratio EC50 [12] | Ratio EC50 [13] | selectivity ratio [14] | selectivity ratio [15] | IC50 [16] | EC50 ([4]; Human immunodeficiency virus 1, 3B, MT4, 120 h) |
| --- | --- | --- | --- | --- | --- | --- | --- | --- | --- | --- | --- | --- | --- | --- | --- | --- | --- |
| Cc1ccnc2c1NC(=O)c1cccnc1N2C1CC1 [NEVIRAPINE] | inactive | inactive | inactive | inactive | 0.19 µM | > 15 µM | > 15 µM | 0.18 µM | 7.25 µM | 1.92 µM |  |  |  |  |  |  |  |
| O=C(CSc1ncnn1-c1ccc(Cl)cc1Cl)Nc1ccccc1Cl | inactive | inactive | inactive | inactive | 6.21 µM | > 29.1 µM | 29.1 µM | 20.9 µM | 16.1 µM | 21.4 µM | 2.8 | 3.6 | 3.7 | 5 | < 1 |  |  |
| O=C(CSc1ncnn1-c1ccc(Cl)cc1Cl)Nc1ccccc1[N+](=O)[O-] | inactive | inactive | inactive | inactive | 2.78 µM | > 187 µM | 187 µM | 9.45 µM | 7.42 µM | 8.51 µM | 1.8 | 2.3 | 2.1 | 67 | < 1 | > 471 µM |  |
| O=C(CSc1ncnn1-c1ccc(Cl)cc1Cl)Nc1cccnc1Cl | inactive | inactive | inactive | inactive | 4.99 µM | > 98.5 µM | 98.5 µM | 6.79 µM | 10.5 µM | 15.4 µM | 2.8 | 4.3 | 4.4 | 20 | < 1 |  |  |
| CCOC(=O)c1ccc(NC(=O)CSc2ncnn2-c2ccc(Cl)cc2Cl)c(Br)c1 | inactive | inactive | inactive | inactive | 4.68 µM | > 33.1 µM | 33.1 µM | > 38.7 µM | 9.54 µM | 10.8 µM | 1.6 | >6.7 | 1.9 | 7 | < 1 | 297 µM |  |
| Cc1cc(C#N)cc(C)c1Oc1nc(Nc2ccc(C#N)cc2)nc(N)c1Br [ETRAVIRINE] | inactive | inactive | inactive | inactive |  |  |  | 0.008 µM | 0.00184 µM | 0.0046 µM | 0.62 | 2.6 | 1.54 |  |  |  |  |
| Cc1cn([C@H]2C[C@H](N=[N+]=[N-])[C@@H](CO)O2)c(=O)[nH]c1=O [ZIDOVUDINE] | inactive | inactive | inactive | inactive | 0.0076 µM | 0.0033 µM | > 88.3 µM | 0.02 µM | 0.011 µM | 0.0049 µM | 0.71 | 1.4 | 0.32 | > 11600 | > 28300 |  |  |
| O=C(CSc1ncnn1-c1ccc(Cl)cc1Cl)Nc1ccc(Cl)cc1Cl |  |  |  |  | 34.4 µM | > 172 µM | 172 µM |  |  |  |  |  |  | 5 | < 1 |  |  |
| CC(C)Nc1cccnc1N1CCN(C(=O)c2cc3cc(NS(C)(=O)=O)ccc3[nH]2)CC1.CS(=O)(=O)O [DELAVIRDINE MESYLATE] | inactive | inactive | inactive | inactive |  |  |  | 0.06 µM | 1.72 µM | 2.23 µM | 52.8 | 1.9 | 68.3 |  |  |  |  |
| O=c1[nH]cnc2c1ncn2[C@H]1CC[C@@H](CO)O1 [DIDANOSINE] |  |  |  |  | 8.86 µM | 16 µM | > 211 µM |  |  |  |  |  |  | > 24 | > 13 |  |  |
| COC(=O)c1ccc(NC(=O)CSc2ncnn2-c2ccc(Cl)cc2Cl)c(Br)c1 | inactive | inactive | inactive | inactive | 4.13 µM | > 59.3 µM | 59.3 µM | ≥ 15.2 µM | 7.73 µM | 6.95 µM | 2.2 | >=4.3 | 2 | 14 | < 1 | 385 µM |  |
| O=C(CSc1ncnn1-c1ccc(Cl)cc1Cl)Nc1ccc(Cl)cc1Br |  |  |  |  | > 189 µM | > 189 µM | 189 µM |  |  |  |  |  |  | < 1 | < 1 |  |  |
| CCOC(=O)c1ccc(NC(=O)CSc2ncnn2-c2ccc(Cl)cc2Cl)cc1 |  |  |  |  | > 22.8 µM | > 22.8 µM | 22.8 µM |  |  |  |  |  |  | < 1 | < 1 |  |  |
| O=C1Nc2ccc(Cl)cc2[C@@](C#CC2CC2)(C(F)(F)F)O1 [EFAVIRENZ] | inactive | inactive | inactive | inactive |  |  |  | 0.0055 µM | 0.108 µM | 0.054 µM |  |  |  |  |  |  |  |
| Cc1ccc(NC(=O)CSc2ncnn2-c2ccc(Cl)cc2Cl)c(Br)c1 |  |  |  |  | > 184 µM | > 184 µM | > 184 µM |  |  |  |  |  |  |  |  |  |  |
| Cc1ccccc1NC(=O)CSc1ncnn1-c1ccc(Cl)cc1Cl |  |  |  |  | 32.4 µM | > 106 µM | 106 µM |  |  |  |  |  |  | 3 | < 1 |  |  |
| NS(=O)(=O)c1ccc(NC(=O)CSc2nnc(Br)n2-c2ccc(C3CC3)c3ccccc23)c(Cl)c1 |  |  |  |  |  |  |  |  |  |  |  |  |  |  |  |  | 0.23 µM |
| O=C(CSc1ncnn1-c1ccc(Cl)cc1Cl)Nc1ccccc1Br | inactive | inactive | inactive | inactive | 4.85 µM | > 95.1 µM | 95.1 µM | 28.2 µM | 8.36 µM | 25.7 µM | 1.9 | 6.6 | 6 | 20 | < 1 |  |  |
| CC(=O)c1ccc(NC(=O)CSc2ncnn2-c2ccc(Cl)cc2Cl)c(Br)c1 |  |  |  |  | > 114 µM | > 114 µM | 114 µM |  |  |  |  |  |  | < 1 | < 1 |  |  |
| O=C(CSc1ncnn1-c1ccc(Cl)cc1Cl)Nc1ccccc1F |  |  |  |  | > 38.4 µM | > 38.4 µM | 38.4 µM |  |  |  |  |  |  | < 1 | < 1 |  |  |
| Cc1ccc(NC(=O)CSc2ncnn2-c2ccc(Cl)cc2Cl)c([N+](=O)[O-])c1 |  |  |  |  | > 285 µM | > 285 µM | > 285 µM |  |  |  |  |  |  |  |  |  |  |
| COC(=O)c1ccc(NC(=O)CSc2ncnn2-c2ccc(Cl)cc2Cl)cc1 |  |  |  |  | > 26.3 µM | > 26.3 µM | 26.3 µM |  |  |  |  |  |  | < 1 | < 1 |  |  |
| Nc1ccn([C@H]2CC[C@@H](CO)O2)c(=O)n1 [ZALCITABINE] |  |  |  |  | 0.75 µM | 0.88 µM | > 94 µM |  |  |  |  |  |  | > 127 | > 108 |  |  |

— ChEMBL document CHEMBL1828518, “Arylazolylthioacetanilide. Part 8: Design, synthesis and biological evaluation of novel 2-(2-(2,4-dichlorophenyl)-2H-1,2,4-triazol-3-ylthio)-N-arylacetamides as potent HIV-1 inhibitors” (Eur J Med Chem, 2011)
